Reference: ChEMBL document CHEMBL5724801, “EUbOPEN Chemogenomics Library - Multiplex” (2024)
Values joined by “and” are separate entries in the source; they are usually repeats but may differ in a detail not shown here. Equal values may be shown once.

Test system: Fibroblast
Assay: Multiplex assay against human fibroblast
Assay type: toxicity, cell-based
In short: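 Cells were classed with CellPathfinder machine-learning gating, first as Hoechst high-intensity objects or normal cells, then (normal cells) as healthy, pyknosed or fragmented nuclei, and finally (pyknosed cells) as mitotic or apoptotic. Staining of live cells at seeding used Hoechst33342, BioTracker Green Microtubule Cytoskeleton Dye, MitoTracker Red and Annexin V Alexa Fluor 680, with imaging on a CQ1 microscope at 37°C and 5% CO2 after compound addition. Tubulin, mitochondrial-mass and membrane-permeability phenotypes are per cents of healthy-nucleus cells.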

[1] = 12 h, 1 µM, compound concentration 1 uM
[2] = 12 h, 10 µM, compound concentration 10 uM
[3] = 24 h, 1 µM, compound concentration 1 uM
[4] = 24 h, 10 µM, compound concentration 10 uM
[5] = 48 h, 1 µM, compound concentration 1 uM
[6] = 48 h, 10 µM, compound concentration 10 uM

## C=CCN1C[C@H](C(=O)N(CCCN(C)C)C(=O)NCC)C[C@@H]2c3cccc4[nH]cc(c34)C[C@H]21 [CABERGOLINE]
[1]
  Population Apoptotic (%): 69% and 35%
  Population Fragmented Nuclei (%): 13% and 20%
  Population Healthy Nuclei (%): 78% and 46%
  Population Hoechst High Intensity Objects (%): 6%
  Population Membrane Permeable-Phenotype (%): 0% and 4%
  Population Mitochondria Different-Phenotype (%): 2% and 1%
  Population Mitotic Cells (%): 30% and 64%
  Population Normal (%): 93%
  Population Tubulin-Different-Phenotype (%): 26% and 25%
  Total Cell Count: 186 and 144
[2]
  Population Apoptotic (%): 50% and 35%
  Population Fragmented Nuclei (%): 25% and 44%
  Population Healthy Nuclei (%): 64% and 39%
  Population Hoechst High Intensity Objects (%): 3% and 5%
  Population Membrane Permeable-Phenotype (%): 0% and 6%
  Population Mitochondria Different-Phenotype (%): 11% and 10%
  Population Mitotic Cells (%): 50% and 64%
  Population Normal (%): 96% and 94%
  Population Pyknosed Nuclei (%): 10% and 16%
  Population Tubulin-Different-Phenotype (%): 46% and 53%
  Total Cell Count: 248 and 178
[3]
  Population Apoptotic (%): 68% and 44%
  Population Fragmented Nuclei (%): 15% and 24%
  Population Healthy Nuclei (%): 74% and 46%
  Population Hoechst High Intensity Objects (%): 4% and 6%
  Population Membrane Permeable-Phenotype (%): 1% and 3%
  Population Mitochondria Different-Phenotype (%): 3%
  Population Mitotic Cells (%): 31% and 55%
  Population Normal (%): 95% and 93%
  Population Pyknosed Nuclei (%): 10% and 29%
  Population Tubulin-Different-Phenotype (%): 33% and 39%
  Total Cell Count: 198 and 132
[4]
  Population Apoptotic (%): 73% and 43%
  Population Fragmented Nuclei (%): 28% and 43%
  Population Healthy Nuclei (%): 65% and 46%
  Population Hoechst High Intensity Objects (%): 1% and 10%
  Population Membrane Permeable-Phenotype (%): 0% and 2%
  Population Mitochondria Different-Phenotype (%): 7% and 5%
  Population Mitotic Cells (%): 26% and 56%
  Population Normal (%): 98% and 89%
  Population Pyknosed Nuclei (%): 5% and 9%
  Population Tubulin-Different-Phenotype (%): 44% and 53%
  Total Cell Count: 274 and 181
[5]
  Population Apoptotic (%): 56% and 58%
  Population Fragmented Nuclei (%): 15% and 24%
  Population Healthy Nuclei (%): 75% and 54%
  Population Hoechst High Intensity Objects (%): 5% and 7%
  Population Membrane Permeable-Phenotype (%): 0% and 6%
  Population Mitochondria Different-Phenotype (%): 6% and 1%
  Population Mitotic Cells (%): 43% and 41%
  Population Normal (%): 94% and 92%
  Population Pyknosed Nuclei (%): 8% and 21%
  Population Tubulin-Different-Phenotype (%): 34% and 33%
  Total Cell Count: 189 and 156
[6]
  Population Apoptotic (%): 72% and 46%
  Population Fragmented Nuclei (%): 24% and 52%
  Population Healthy Nuclei (%): 68% and 37%
  Population Hoechst High Intensity Objects (%): 4% and 5%
  Population Membrane Permeable-Phenotype (%): 1% and 6%
  Population Mitochondria Different-Phenotype (%): 4% and 11%
  Population Mitotic Cells (%): 27% and 53%
  Population Normal (%): 95% and 94%
  Population Pyknosed Nuclei (%): 6% and 9%
  Population Tubulin-Different-Phenotype (%): 46% and 44%
  Total Cell Count: 282 and 170

## CCCCC[C@H](O)/C=C/[C@H]1[C@H](O)CC(=O)[C@@H]1CCCCCCC(=O)O [ALPROSTADIL]
[1]
  Population Apoptotic (%): 61% and 43%
  Population Fragmented Nuclei (%): 16% and 23%
  Population Healthy Nuclei (%): 71% and 57%
  Population Hoechst High Intensity Objects (%): 0% and 4%
  Population Membrane Permeable-Phenotype (%): 0% and 10%
  Population Mitochondria Different-Phenotype (%): 1% and 2%
  Population Mitotic Cells (%): 38% and 56%
  Population Normal (%): 99% and 95%
  Population Pyknosed Nuclei (%): 12% and 18%
  Total Cell Count: 150 and 169
[2]
  Population Apoptotic (%): 36% and 34%
  Population Healthy Nuclei (%): 75% and 43%
  Population Membrane Permeable-Phenotype (%): 2% and 11%
  Population Mitochondria Different-Phenotype (%): 4% and 1%
  Population Mitotic Cells (%): 63% and 65%
  Population Normal (%): 94% and 83%
  Population Pyknosed Nuclei (%): 17% and 31%
  Population Tubulin-Different-Phenotype (%): 26% and 45%
  Total Cell Count: 136 and 146
[3]
  Population Apoptotic (%): 25% and 43%
  Population Fragmented Nuclei (%): 15% and 22%
  Population Healthy Nuclei (%): 73% and 53%
  Population Hoechst High Intensity Objects (%): 0% and 2%
  Population Membrane Permeable-Phenotype (%): 0% and 8%
  Population Mitochondria Different-Phenotype (%): 1% and 8%
  Population Mitotic Cells (%): 75% and 56%
  Population Normal (%): 99% and 97%
  Population Pyknosed Nuclei (%): 10% and 24%
  Population Tubulin-Different-Phenotype (%): 15% and 40%
  Total Cell Count: 147 and 165
[4]
  Population Apoptotic (%): 63% and 30%
  Population Fragmented Nuclei (%): 14% and 27%
  Population Healthy Nuclei (%): 69% and 45%
  Population Membrane Permeable-Phenotype (%): 0% and 16%
  Population Mitochondria Different-Phenotype (%): 2% and 3%
  Population Mitotic Cells (%): 36% and 69%
  Population Normal (%): 97% and 86%
  Population Pyknosed Nuclei (%): 15% and 26%
  Total Cell Count: 147 and 157
[5]
  Population Apoptotic (%): 32% and 55%
  Population Fragmented Nuclei (%): 18% and 26%
  Population Healthy Nuclei (%): 62% and 51%
  Population Hoechst High Intensity Objects (%): 1% and 3%
  Population Membrane Permeable-Phenotype (%): 1% and 6%
  Population Mitochondria Different-Phenotype (%): 4% and 8%
  Population Mitotic Cells (%): 67% and 44%
  Population Normal (%): 98% and 96%
  Population Pyknosed Nuclei (%): 18% and 21%
  Population Tubulin-Different-Phenotype (%): 30% and 44%
  Total Cell Count: 152 and 162
[6]
  Population Apoptotic (%): 62% and 48%
  Population Fragmented Nuclei (%): 11% and 33%
  Population Healthy Nuclei (%): 62% and 44%
  Population Mitochondria Different-Phenotype (%): 7%
  Population Mitotic Cells (%): 37% and 51%
  Population Normal (%): 97% and 83%
  Population Pyknosed Nuclei (%): 26% and 22%
  Population Tubulin-Different-Phenotype (%): 34% and 60%
  Total Cell Count: 144
